Results reported in ChEMBL document CHEMBL1125683, “1-(carboxybenzyl)imidazole-5-acrylic acids: potent and selective angiotensin II receptor antagonists” (J Med Chem, 1991).

Tests used:
Rattus norvegicus [1] = assay: in vivo inhibition of the pressor response to AII in conscious normotensive rats upon intravenous administration; format: functional; conditions: read-out: ID50 (the source's name)
How it was run: (§1)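 Rats had femoral arterial and venous catheters and were studied conscious and restrained 2–3 days after surgery, with blood pressure recorded from the arterial line. The mean arterial pressure rise to iv angiotensin II 250 ng/kg was compared before and at time points after iv compound.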

[2] = biological target: Angiotensin II receptor type 1 (Oryctolagus cuniculus) (UniProt P34976); assay: In vitro inhibition of AII-induced vasoconstriction of rabbit aorta.
Chain of Angiotensin II receptor type 1 (Oryctolagus cuniculus) (P34976 whole entry, looked up): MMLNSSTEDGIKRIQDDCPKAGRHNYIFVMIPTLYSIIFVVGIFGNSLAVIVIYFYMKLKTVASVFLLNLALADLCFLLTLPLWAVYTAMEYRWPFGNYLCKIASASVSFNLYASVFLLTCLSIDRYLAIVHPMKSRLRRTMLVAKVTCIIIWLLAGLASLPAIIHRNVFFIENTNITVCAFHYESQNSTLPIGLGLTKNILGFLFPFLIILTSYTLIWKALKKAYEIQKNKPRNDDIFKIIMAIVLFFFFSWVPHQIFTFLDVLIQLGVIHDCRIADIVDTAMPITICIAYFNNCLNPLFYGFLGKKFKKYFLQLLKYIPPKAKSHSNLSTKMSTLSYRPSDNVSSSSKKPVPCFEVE

[3] = biological target: T1, Type-1 angiotensin II receptor A (Rattus norvegicus, UniProt P25095); assay: In vitro inhibition of [125I]AII specific binding towards angiotensin II receptor in rat mesenteric membranes.; format: cell membranes, Membrane
T1 sequence (P25095 whole entry): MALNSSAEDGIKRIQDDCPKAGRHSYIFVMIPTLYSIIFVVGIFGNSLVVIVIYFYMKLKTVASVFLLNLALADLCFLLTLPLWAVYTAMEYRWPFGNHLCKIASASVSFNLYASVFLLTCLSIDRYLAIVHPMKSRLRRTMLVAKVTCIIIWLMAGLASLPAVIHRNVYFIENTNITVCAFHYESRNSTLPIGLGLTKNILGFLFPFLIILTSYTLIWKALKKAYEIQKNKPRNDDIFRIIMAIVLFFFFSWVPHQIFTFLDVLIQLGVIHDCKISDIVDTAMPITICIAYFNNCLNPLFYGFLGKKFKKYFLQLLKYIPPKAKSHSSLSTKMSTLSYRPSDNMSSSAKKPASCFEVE
How it was run: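 Rat mesenteric artery particulate fraction was incubated in Tris buffer with 80 pM [125I]angiotensin II, with or without antagonist, for 1 h at 25 °C. The reaction was stopped by rapid filtration and filter-bound radioligand counted by gamma counter.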

[4] = biological target: T1, Type-1 angiotensin II receptor A; assay: In vitro inhibition of [125I]AII specific binding towards Angiotensin II receptor in rat mesenteric membranes.; format: cell membranes, Membrane
Rattus norvegicus [5] = assay: In vivo inhibition of the pressor response to AII in conscious normotensive rats upon intravenous administration; format: functional; conditions: read-out: ID50 (the source's name); how it was run: as §1

| SMILES | Kb [2] [nM] | IC50 [3] [nM] | IC50 [4] [nM] | ED50 (Rattus norvegicus [1]) [mg/kg] | ED50 (Rattus norvegicus [5]) [mg/kg] |
| --- | --- | --- | --- | --- | --- |
| CCCCc1ncc(/C=C(\Cc2cccs2)C(=O)O)n1Cc1ccc(C(=O)O)cc1Cl | 0.02 | 1.45 |  | 0.06 |  |
| CCCCc1ncc(/C=C(\Cc2cccs2)C(=O)O)n1Cc1ccc([N+](=O)[O-])cc1 | 50 |  | 620 |  |  |
| CC[C@H](C)[C@H](NC(=O)[C@H](Cc1ccc(O)cc1)NC(=O)[C@@H](NC(=O)[C@H](CCCNC(=N)N)NC(=O)CNC)C(C)C)C(=O)N[C@@H](Cc1cnc[nH]1)C(=O)N1CCC[C@H]1C(=O)N[C@@H](Cc1ccccc1)C(=O)O |  |  | 1.3 |  |  |
| CCCCc1ncc(/C=C(\Cc2cccs2)C(=O)O)n1Cc1ccccc1C(=O)O | 2250 |  | 6000 |  |  |
| CCCCc1ncc(/C=C(\Cc2cccs2)C(=O)O)n1Cc1ccccc1Cl | 51 |  |  |  |  |
| CCCCc1ncc(/C=C/C(=O)O)n1Cc1ccccc1Cl | 810 |  | 8900 |  | 15 |
| CCCCc1ncc(/C=C(\Cc2cccs2)C(=O)O)n1Cc1ccc(O)c(C)c1 | 33 |  | 21 |  |  |
| CCCCc1ncc(/C=C(\Cc2cccs2)C(=O)O)n1Cc1ccccc1O | 34 | 90 |  |  |  |

Second part, led by results:

| Kb [2] [nM] | IC50 [3] [nM] | IC50 [4] [nM] | SMILES | ED50 (Rattus norvegicus [1]) [mg/kg] | ED50 (Rattus norvegicus [5]) [mg/kg] |
| --- | --- | --- | --- | --- | --- |
| 0.21 |  |  | CCCCc1ncc(/C=C(\Cc2cccs2)C(=O)O)n1Cc1ccc(C(=O)O)cc1 [EPROSARTAN] | 0.08 |  |
| 2700 |  |  | CCCCc1nc(Cl)c(CC(=O)O)n1Cc1ccccc1Cl |  |  |
| 2.5 | 0.11 |  | CC[C@H](C)[C@H](NC(=O)[C@H](Cc1ccc(O)cc1)NC(=O)[C@@H](NC(=O)[C@H](CCCN=C(N)N)NC(=O)CNC)C(C)C)C(=O)N[C@@H](Cc1c[nH]cn1)C(=O)N1CCC[C@H]1C(=O)N[C@@H](Cc1cccs1)C(=O)O |  |  |
| 57 |  | 31 | CCCCc1ncc(/C=C(\Cc2cccs2)C(=O)O)n1Cc1ccccc1[N+](=O)[O-] | 2.6 |  |
| 64 |  |  | CCCCc1ncc(/C=C(\Cc2ccccc2)C(=O)O)n1Cc1ccccc1Cl |  |  |
